Sampled rows, rich in hits. Any-hit rate of the full collection: about 5.4%.
CSC inhib: blocks cancer stem cells; cancer stem cell-like cells viability, luminescence; inhibition, % at 7.5 µM; hit rate 1.1% among 300,000; in the data active = inhibition above about 75%; inconclusive = no clear call, values can overlap the other calls; tested in HMLE shEcad cells
Mdm2-MdmX inh: human Mdm2/MdmX binding inhibition; O15151+Q00987; SaOS-2 split-luciferase Mdm2/MdmX complementation, luminescence; inhibition, % at 8 µM; hit rate 3% among 330,000;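 active = inhibition of at least 50% at 8 µM in the primary screen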
Target sequence (O15151 whole entry, looked up): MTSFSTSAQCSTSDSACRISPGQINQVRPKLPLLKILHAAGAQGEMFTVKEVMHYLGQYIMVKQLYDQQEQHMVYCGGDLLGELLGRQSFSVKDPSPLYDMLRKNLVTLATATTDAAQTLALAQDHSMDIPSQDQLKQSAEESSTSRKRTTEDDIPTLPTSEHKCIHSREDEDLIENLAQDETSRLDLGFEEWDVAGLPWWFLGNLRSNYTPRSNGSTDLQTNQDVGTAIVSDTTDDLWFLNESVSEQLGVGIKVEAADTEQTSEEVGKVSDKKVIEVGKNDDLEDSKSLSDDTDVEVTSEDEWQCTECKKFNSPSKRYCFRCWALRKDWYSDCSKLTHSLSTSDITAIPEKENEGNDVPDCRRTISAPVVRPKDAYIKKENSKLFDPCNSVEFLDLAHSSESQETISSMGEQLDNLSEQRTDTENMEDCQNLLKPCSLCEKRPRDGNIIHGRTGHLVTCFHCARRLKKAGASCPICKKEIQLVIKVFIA
Target sequence (Q00987 whole entry, looked up): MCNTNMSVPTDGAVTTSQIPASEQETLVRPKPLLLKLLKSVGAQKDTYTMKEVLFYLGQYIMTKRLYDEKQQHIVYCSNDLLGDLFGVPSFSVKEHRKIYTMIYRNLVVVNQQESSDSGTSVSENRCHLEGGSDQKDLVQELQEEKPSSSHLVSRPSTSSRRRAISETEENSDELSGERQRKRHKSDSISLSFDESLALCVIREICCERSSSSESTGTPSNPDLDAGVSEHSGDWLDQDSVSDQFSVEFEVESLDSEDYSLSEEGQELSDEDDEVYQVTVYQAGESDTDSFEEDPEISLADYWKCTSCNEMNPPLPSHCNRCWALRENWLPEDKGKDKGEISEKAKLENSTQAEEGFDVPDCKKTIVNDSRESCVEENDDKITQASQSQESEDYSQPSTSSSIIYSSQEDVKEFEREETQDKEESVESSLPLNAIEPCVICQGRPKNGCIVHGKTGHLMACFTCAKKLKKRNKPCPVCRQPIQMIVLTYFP
SKKanGAS inh: SKKanGAS growth inhibition | AID 1662 | inhibition, % at 7.5 µM | S. pyogenes SKKanGAS, kanamycin growth, BacTiter-Glo, 6 h | hit rate 1.3% among 300,000;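 active = mean replicate score, as percent of positive control median, at least 50; inconclusive = mean below 50 but one replicate at or above 50; inactive = mean and every replicate below 50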;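 note: strain carries kanamycin resistance gene driven by streptokinase promoter and grows in 40 µg/ml kanamycin; loss of luminescence reflects streptokinase promoter inhibition or plain growth inhibition; 0% = median of DMSO wells and 100% = positive control at its reference dose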
aSyn UTR inh: MLPCN primary screen, SNCA 5' untranslated region; alpha-synuclein 5'UTR reporter, inhibitor activity; inhibition, % (tested at 7.5 µM); hit rate 0.82% among 300,000; AID 1813; in the data active = inhibition above about 60%; inconclusive = no clear call, values can overlap the other calls;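 note: H4 neuroglioblastoma cells stably carrying SNCA 5'UTR luciferase fusion; 0% = DMSO wells and 100% = positive control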
T cruzi repl: T. cruzi replication inhibition | T. cruzi beta-gal in NIH3T3, luminescence, 90 h | inhibition, % (no concentration beside the values) | hit rate 1.4% among 300,000;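 active = mean inhibition across valid replicates above about 55%, limit read from the data; inconclusive = mean below that limit but half or more replicates reach it; inactive = mean below it, under half of replicates reach it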;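 note: signal also drops with host cell toxicity which is not excluded here; 0% = plate median of DMSO wells and 100% = zero luminescence signal; higher percent means less beta-gal luminescence so fewer parasites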
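compound dosing = single 50 nL compound addition per well in DMSO | material = NIH/3T3 host cells with β-galactosidase reporter T. cruzi | input = 5,000 host fibroblasts per well | timing = ≥90 h infection period, 3 h prior cell attachment | read-out basis = percent inhibition of parasite-derived β-gal signal | detection = GalScreen β-gal luminescence, detergent lysis, 60 min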
Mdm2-MdmX conf: confirmation of human Mdm2/MdmX interaction inhibitors; shares compounds with Mdm2-MdmX inh; Mdm2-MdmX binding, luminescent assay; inhibition, % at 8 µM; hit rate 55% among 10,000; AID 489028; in the data active = inhibition above about 40%
FLuc counter: full-length luciferase inhibition in Mdm2/MdmX counter-screen; inhibition, % at 8 µM; hit rate 77% among 6,200; SaOS-2 full-length luciferase counterscreen, luminescence; AID 504607; shares compounds with Mdm2-MdmX inh;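 active = mean inhibition at 8 µM reaching about 37%, which flags the compound as non-specific, limit read from the data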;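 note: p53-null SaOS-2 cells with luciferase driven by a doxycycline-inducible promoter; compound on cells about two nights before reading with doxycycline added after day one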
* marks the source's active call; other numbers are inactive results; ? = inconclusive; nt = no result shown; + = active, no number.

SMILES | CSC inhib | Mdm2-MdmX inh | SKKanGAS inh | aSyn UTR inh | T cruzi repl | Mdm2-MdmX conf | FLuc counter
CC(=O)Nc1nc(C)c(-c2csc(Nc3cccc([N+](=O)[O-])c3)n2)s1 | 1 | 90* | 11 | 67* | 55* | 71* | 36
Cc1ccc(S(=O)(=O)N2CCC3(CC2)OCCO3)cc1 | -10 | 12 | 1 | -5 | -8 | nt | nt
O=C(CSc1nc2ccccc2s1)N/N=C/c1ccccc1C(=O)O | 4 | 66* | 0 | -90 | -8 | 82* | 119*
O=C(NCCCN1CCOCC1)c1ccc(-n2nc(C(F)(F)F)cc2-c2cccs2)cc1 | 7 | 77* | -3 | 49 | 1 | 25 | nt
Cc1cc(OCC(=O)NCCc2ccc(Cl)cc2)c2c(C)cc(=O)oc2c1 | -4 | 7 | 9 | 25 | 15 | nt | nt
CCN1CCc2c(sc(NC(=O)c3ccc(S(=O)(=O)N4CCCC4)cc3)c2C(=O)NC)C1 | 24 | 83* | 50* | -18 | 9 | 22 | nt
COCc1cc(C)nc(OCC(=O)N/N=C/c2ccc(-c3cc([N+](=O)[O-])ccc3Cl)o2)c1C#N | 9 | 69* | 3 | 10 | -5 | -4 | nt
NC1=NC[C@@H](Cc2ccc(O)cc2)N1CCc1cccc2ccccc12 | 9 | 10 | 1 | -2 | -10 | nt | nt
COc1ccc2sc(-c3ccccc3OC)c(-c3ccc(OCCN4CCOCC4)cc3)c2c1 | nt | 30 | nt | nt | nt | nt | nt
Cc1ccc(Oc2c(C(N)=O)cc([N+](=O)[O-])cc2[N+](=O)[O-])cc1 | + | 95* | -3 | -8 | 4 | 95* | 52*
CCOC(=O)c1c(NC(=O)C2c3ccccc3Oc3ccccc32)sc(C(C)=O)c1C | nt | 35 | 3 | 32 | 26 | nt | nt
CCOC(=O)c1c(NC(=O)N/N=C/c2ccc(O)c(OC)c2)sc(C(C)=O)c1C | -4 | 68* | 26 | -2 | -4 | 24 | nt
CCN1CCN(C(=S)NC(=O)c2cccs2)CC1 | nt | 11 | -4 | -1 | -49 | nt | nt
O=C(NCCC(=O)N(CCc1ccccc1)Cc1ccccc1)c1ccc([N+](=O)[O-])cc1 | -6 | 27 | 7 | -6 | 18 | nt | nt
COC(=O)c1nn(-c2ccccc2)c(Cl)c1/C=N/OCc1ccc(C)cc1 | 37 | 1 | -2 | -17 | -6 | nt | nt
COc1ccc(N2C(=O)CC(N3CCN(S(=O)(=O)c4cc(C)ccc4C)CC3)C2=O)cc1 (stereo not given) | -6 | -8 | -15 | 3 | -2 | nt | nt
Cc1cc(NC(=O)CS(=O)(=O)c2ccc(Cl)cc2)no1 | -3 | -12 | -1 | 15 | -8 | nt | nt
C/C(=C\COc1ccc2ccc(=O)oc2c1)CC[C@@H](O)C(C)(C)O | -8 | 2 | nt | nt | nt | nt | nt
Cc1ccc(C)c(-n2nnnc2Sc2nnnn2-c2ccccc2)c1 | 68 | 100* | 7 | -10 | -6 | 79* | 52*
COc1ccc(Br)cc1CN(C)CC(O)COc1ccc(Br)cc1 (stereo not given) | nt | -9 | 3 | 13 | 41 | nt | nt
Cn1c(=O)c2c(SCC(=O)Nc3cccc(F)c3)nc(-c3ccco3)nc2n(C)c1=O | -9 | 100* | 27 | -20 | -19 | 20 | nt
CN(C)Cc1nnnn1-c1ccccc1 | -4 | 17 | 4 | 20 | -6 | nt | nt
CNC[C@H](CC1CCCCC1)NC[C@H](CO)NCCc1cccc(C(F)(F)F)c1 | 132* | 99* | 33 | 17 | 7 | 97* | 58*
CC[C@@]1(O)C(=O)OCc2c1cc1n(c2=O)Cc2cc3c(N)cccc3nc2-1 | 56 | 100* | 12 | 103* | 45 | 96* | 53*
Cc1cc(/C=C2\SC(=S)N(C)C2=O)c(C)n1-c1ccc(O)cc1 | 41 | 85* | 65* | 50 | 2 | 81* | 50*
SMILES | CSC inhib | Mdm2-MdmX inh | SKKanGAS inh | aSyn UTR inh | T cruzi repl | Mdm2-MdmX conf | FLuc counter
CCCCC(=O)Nc1ccc(C(=O)NNC(=S)NC(=O)c2ccco2)cc1 | 1 | -13 | ? | -14 | -1 | nt | nt
COc1ccc(C(=O)COC(=O)C2CCC(=O)N2)cc1 (stereo not given) | 10 | 8 | -10 | -22 | -11 | nt | nt
Cc1nc2c(-c3ccc(F)cc3)cnn2c(N)c1-c1ccccc1 | 68 | 91* | 19 | 41 | 44 | 87* | 110*
Cc1cc(C2=NNC(=NC3CCCCC3)SC2)c(C)n1-c1c(C)n(C)n(-c2ccccc2)c1=O | -9 | -7 | 9 | -3 | 5 | nt | nt
O=S(=O)(CCSc1nc2ccccc2s1)c1nc2ccccc2s1 | 67 | 99* | 14 | -24 | 29 | 83* | 55*
COc1ccccc1CC(Cc1nc2ccccc2[nH]1)c1nc2ccccc2[nH]1 (stereo not given) | nt | 13 | 23 | 7 | 5 | nt | nt
Cc1cc(OCC(=O)Nc2ccc(CN3CCOCC3)cc2)c2c(C)c(C)c(=O)oc2c1 | -3 | 58* | 1 | -51 | 32 | 24 | nt
CCCc1nc2sc3c(c2c(=O)n1NC(=O)c1ccco1)CC(C)(C)OC3 | -16 | 15 | 3 | 4 | -10 | nt | nt
NC(=O)c1ccccc1N/C=C/C(=O)c1ccc(Cl)cc1 | 22 | -162 | 1 | -54 | -1 | nt | nt
Cc1cccc(NC(=O)CNC(=O)Cc2ccc(S(=O)(=O)N3CCOCC3)s2)c1C | -10 | 0 | nt | nt | nt | nt | nt
COc1cc(-c2nc3cnccn3c2Nc2ccc(C(C)C)cc2)ccc1O | nt | 34 | 3 | -1 | 40 | nt | nt
Cc1cc(C)c(OCCCCNCc2ccccc2)c(Cl)c1 | 51 | 51* | 2 | 11 | 45 | 40* | 68*
CCOc1ccc(CN2CCN(S(=O)(=O)c3ccc(NC(C)=O)cc3)CC2)cc1 | -5 | 22 | -1 | 8 | 6 | nt | nt
C/C(=N\NC(=O)c1cc(C)oc1C)c1ccc(C)c([N+](=O)[O-])c1 | nt | 96* | nt | nt | nt | -13 | nt
COc1ccc(NC(=O)CN(c2ccccc2F)S(=O)(=O)c2ccc(C)cc2)cc1 | -10 | 22 | 1 | -6 | 0 | nt | nt
CCCN1Cc2cccc(C(=O)NCCc3cccc(C)c3)c2C1=O | -10 | -1 | -1 | 6 | 20 | nt | nt
CCOc1ccc2nc(N3CCCC(C(=O)NCCCN4CC(C)CC(C)C4)C3)sc2c1 (stereo not given) | -7 | 53* | 2 | -51 | 49 | 21 | nt
COc1cc2nc(SCc3c(C)noc3C)n(CCC3=CCCCC3)c(=O)c2cc1OC | 46 | 87* | 7 | 16 | 4 | 52* | 50*
Cc1ccc(-c2oc3ccccc3c(=O)c2OCC(=O)O)cc1 | -1 | -5 | 3 | 7 | 3 | nt | nt
CCN(C(=O)CSc1nc2n[nH]c(C)c2c(=N)n1-c1ccc(Cl)c(C)c1)c1cccc(C)c1 | 42 | 76* | 32 | 49 | 31 | 21 | nt
CSc1ccc(/C=N/NC(=O)COc2ccc(Br)cc2Cl)cc1 | -9 | 28 | 7 | 0 | -2 | nt | nt
COc1ccc(C(CNC(=O)c2oc3cc(Br)ccc3c2C)N2CCCCC2)cc1 (stereo not given) | -6 | 44 | -10 | 4 | 5 | nt | nt
COc1cc2c(cc1NC(=O)Nc1cccc(C)c1)oc1ccccc12 | 20 | -10 | -4 | -23 | 34 | nt | nt
COc1ccc(S(=O)(=O)N2CCOCC2)cc1NC(=O)c1ccc(OC(F)F)cc1 | nt | 10 | nt | nt | nt | nt | nt
COc1cc(C#Cc2c(-c3cncn3C)n(C)c3ccc(-c4ccc(OC)nc4)cc23)cc(OC)c1 | 84* | 69* | nt | nt | nt | 36 | 58*
CCC(C)(C)c1ccc(OCCCC[n+]2ccccc2)c(C(C)(C)CC)c1 | 105* | 84* | nt | 20 | 58* | 94* | 56*

Bioassay records: PubChem BioAssay, several laboratories
